# ChEMBL document CHEMBL4007509, “Structural Optimizations of Thieno[3,2-b]pyrrole Derivatives for the Development of Metabolically Stable Inhibitors of Chikungunya Virus” (J Med Chem, 2017)
# Active and inactive are the calls of the source. The rule behind the calls is not given here.
# Tests used:
# [1] = test system: Chikungunya virus; assay: Antiviral activity against wild type Chikungunya virus IMT infected in HEK293T cells assessed as reduction in virus infection after 24 hrs by FITC immunofluorescence-based single cell quantification high content screening assay; assay type: functional; conditions: HEK-293T
# [2] = Cytotoxicity against HEK293T cells assessed as reduction in cell viability after 24 hrs by CellTiter-Glo luminescent assay; assay type: cell-based, HEK-293T; conditions: human
# In short: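 HEK 293T cell viability was measured by CellTiter-Glo luminescence after 24 h exposure to serial dilutions. Data were normalized to untreated cells (100%) and reagent background (0%). CC50, the concentration reducing viability by 50%, came from a five-parameter asymmetric fit.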
# [3] = test system: Chikungunya virus; assay: Antiviral activity against full length Gaussia princeps Gluc-tagged Chikungunya virus IMT infected in HEK293T cells assessed as reduction in virus infection after 24 hrs by Gaussia luciferase reporter gene assay; assay type: functional, cell-based; conditions: HEK-293T
# [4] = Selectivity index, ratio of CC50 for HEK293T cells to EC50 for full length Gaussia princeps Gluc-tagged Chikungunya virus IMT; assay type: toxicity; conditions: human, read-out: Ratio CC50/EC50
# [5] = Half life in human liver microsomes; assay type: ADME, microsome
# In short: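 Compounds were incubated with human liver microsomes. Half-life = ln(2)/slope, where the slope is ln(% detected) plotted against time, using the mean of at least 3 independent experiments.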
# [6] = test system: Liver; assay: Intrinsic clearance in human liver microsomes; assay type: ADME, microsome
# In short: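 Intrinsic clearance was measured in human liver microsome incubation and expressed in μL min−1 mg−1 microsomal protein.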
# [7] = Terminal half life in C57BL/6 mouse at 3 mg/kg, iv; assay type: ADME, organism-based; conditions: in vivo, read-out: beta t1/2 (converted)
# In short: (§1)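 Male C57BL/6 mice received a single 3 mg/kg iv or 10 mg/kg po dose of a solution in 5% DMSO, 70% PEG400 and 25% water. Results are terminal half-life (h), plasma clearance (mL min−1 kg−1), Vss (L/kg), Tmax (h), Cmax (ng/mL) and oral bioavailability. Values are mean ± SD of three mice.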
# [8] = Terminal half life in C57BL/6 mouse at 10 mg/kg, po; assay type: ADME, organism-based; conditions: in vivo, read-out: beta t1/2 (converted); in short: as §1
# [9] = Plasma clearance in C57BL/6 mouse at 3 mg/kg, iv; assay type: ADME, organism-based; in short: as §1
# [10] = Volume of distribution in steady state in C57BL/6 mouse at 3 mg/kg, iv; assay type: ADME, organism-based; conditions: in vivo, read-out: Vdss; in short: as §1
# [11] = Tmax in C57BL/6 mouse at 10 mg/kg, po; assay type: ADME, organism-based; conditions: in vivo; in short: as §1
# [12] = Cmax in C57BL/6 mouse at 10 mg/kg, po; assay type: ADME, organism-based; design: dose 10 mg/kg, route oral; conditions: in vivo; in short: as §1
# [13] = Oral bioavailability in C57BL/6 mouse at 10 mg/kg; assay type: ADME, organism-based; conditions: in vivo; in short: as §1
# [14] = Plasma concentration in C57BL/6 mouse at 3 mg/kg, iv administered as single dose measured within 1 hr post dose by HPLC-MS/MS analysis; assay type: ADME, organism-based
# In short: (§2)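 Male C57BL/6 mice received a single 3 mg/kg iv or 10 mg/kg po dose in 5% DMSO/70% PEG400/25% water. Plasma was sampled at set times over 24 h and analysed by HPLC-MS/MS, with a quantification limit of 0.5 ng/mL. Values are mean ± SD of three mice.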
# [15] = test system: Chikungunya virus; assay: Antiviral activity against Chikungunya virus IMT infected in HEK 293T cells assessed as reduction in viral load measured up to 24 hrs by qRT-PCR analysis; assay type: functional, cell-based
# [16] = Plasma concentration in C57BL/6 mouse at 10 mg/kg, po administered as single dose measured at 24 hrs by HPLC-MS/MS analysis; assay type: ADME, organism-based; in short: as §2
# [17] = test system: Chikungunya virus; assay: Antiviral activity against Chikungunya virus IMT infected in HEK 293T cells assessed as reduction in viral load at 5 uM measured up to 24 hrs by qRT-PCR analysis relative to control; assay type: functional
# [18] = test system: Chikungunya virus; assay: Antiviral activity against Chikungunya virus IMT infected in HEK 293T cells assessed as reduction in viral load at 10 uM measured up to 24 hrs by qRT-PCR analysis relative to control; assay type: functional
# [19] = test system: Chikungunya virus; assay: Antiviral activity against Chikungunya virus IMT infected in HEK 293T cells assessed as reduction in viral load at 25 uM measured up to 24 hrs by qRT-PCR analysis relative to control; assay type: functional
# [20] = Plasma concentration in C57BL/6 mouse at 10 mg/kg, po administered as single dose measured within 1 hr post dose by HPLC-MS/MS analysis; assay type: ADME, organism-based; in short: as §2
# [21] = Plasma concentration in C57BL/6 mouse at 3 mg/kg, iv administered as single dose measured at 24 hrs by HPLC-MS/MS analysis; assay type: ADME, organism-based; in short: as §2
# [22] = test system: Chikungunya virus; assay: Antiviral activity against Chikungunya virus IMT infected in HEK 293T cells assessed as reduction in viral load measured up to 24 hrs by qRT-PCR analysis relative to control; assay type: functional, cell-based
# [23] = test system: Chikungunya virus; assay: Antiviral activity against full length gluc-tagged Chikungunya virus 2008 Singapore SGP11 infected in HEK293T cells assessed as reduction in virus infection after 24 hrs by gaussia luciferase reporter gene assay; assay type: functional, cell-based; conditions: 2008 Singapore SGP11, HEK-293T
# [24] = test system: Chikungunya virus; assay: Antiviral activity against full length gluc-tagged Chikungunya virus 2013 Caribbean CNR20235 infected in HEK293T cells assessed as reduction in virus infection after 24 hrs by gaussia luciferase reporter gene assay; assay type: functional, cell-based; conditions: 2013 Caribbean CNR20235, HEK-293T
# [25] = test system: Onyong-nyong virus; assay: Antiviral activity against O'nyong-nyong virus Chad infected in HEK293T cells assessed as reduction in virus infection after 24 hrs by FITC-based assay; assay type: functional, cell-based; conditions: HEK-293T
# In short: (§3)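 This was a pan-alphavirus panel against ONNV and SINV, read by immunofluorescence-based high content screen. Serial dilutions were normalized to untreated infection (100%) and noninfected cells (0%). The EC50, the concentration inhibiting 50% infectivity, came from a five-parameter asymmetric dose-response fit.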
# [26] = test system: Sindbis virus; assay: Antiviral activity against Sindbis virus infected in HEK293T cells assessed as reduction in virus infection after 24 hrs by FITC-based assay; assay type: functional, cell-based; conditions: HEK-293T; in short: as §3
# [27] = test system: Chikungunya virus; assay: Antiviral activity against full length gluc-tagged Chikungunya virus IMT infected in human BJ cells assessed as reduction in virus infection after 24 hrs by gaussia luciferase reporter gene assay; assay type: functional, cell-based
# [28] = Cytotoxicity against human BJ cells assessed as reduction in cell viability after 24 hrs by CellTiter-Glo luminescent assay; assay type: cell-based
# In short: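 BJ human fibroblast viability was measured by CellTiter-Glo luminescence after 24 h exposure to serial dilutions. Data were normalized to untreated cells (100%) and reagent background (0%). CC50 came from a five-parameter asymmetric fit.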
# [29] = Selectivity index, ratio of CC50 for human BJ cells to EC50 for full length Gaussia princeps Gluc-tagged Chikungunya virus IMT; assay type: toxicity; conditions: read-out: Ratio CC50/EC50
# [30] = test system: Chikungunya virus; assay: (§4) Antiviral activity against wild type Chikungunya virus IMT infected in HEK293T cells administered 2 to 4 hrs prior to infection measured after 24 hrs post infection by FITC immunofluorescence-based single cell quantification high content screening assay; assay type: functional; conditions: HEK-293T
# [31] = test system: Chikungunya virus; assay: Antiviral activity against wild type Chikungunya virus IMT infected in HEK293T cells administered 2 to 12 hrs post infection measured after 24 hrs post infection by FITC immunofluorescence-based single cell quantification high content screening assay; assay type: functional
# [32] = test system: Chikungunya virus; assay: Antiviral activity against wild type Chikungunya virus IMT infected in HEK293T cells at 5 uM administered 2 to 12 hrs post infection measured after 24 hrs post infection by alpha virus detection based FITC immunofluorescence-based single cell quantification high content screening assay; assay type: functional
# [33] = test system: Chikungunya virus; assay: as §4, with “to infection followed by cels incubation in absence of compound from 0 hrs post infection onwards measured after 24 hrs by measured after” for “to infection measured after”; assay type: functional; conditions: HEK-293T
# [34] = test system: Chikungunya virus; assay: Antiviral activity against wild type Chikungunya virus IMT infected in HEK293T cells at 5 uM administered 2 to 4 hrs prior to infection followed by cels incubation in absence of compound from 0 hrs post infection onwards measured after 24 hrs by measured after 24 hrs post infection by FITC immunofluorescence-based single cell quantification high content screening assay; assay type: functional
# [35] = test system: Chikungunya virus; assay: Antiviral activity against wild type Chikungunya virus IMT infected in HEK293T cells administered during virus adsorption stage (0 hrs post infection) measured after 24 hrs post infection by FITC immunofluorescence-based single cell quantification high content screening assay; assay type: functional
SMILES,EC50 [1] [µM],CC50 at 24 h [2] [µM],EC50 [3] [µM],selectivity ratio [4],half-life [5] [min],CLH [6] [µL/min],half-life [7] [min],half-life [8] [min],clearance [9] [mL/min/kg],Vd [10] [L/kg],Tmax [11] [min],Cmax [12] [ng/mL],bioavailability [13] [%],concentration at 1 h [14] [µM],inhibition [15],concentration at 24 h [16] [ng/mL],fold change (FC) [17],concentration at 1 h [20] [µM],concentration at 24 h [21] [ng/mL],Activity [22],other results
CCCNC(=O)[C@@H]1C[C@H]2CCC[C@@H](C1)[C@@H]2NC(=O)c1cc2sc(Br)nc2n1Cc1ccc(OC)cc1,12.6,> 100,7.23,> 14,52,26.7,65.4,83.4,5.68,0.337,20,6700,39.1,17,Dose-dependent effect,< 0.5,<=5,17,< 0.5,Dose-dependent effect,fold change (FC) [18]: <=5; fold change (FC) [19]: <=5
CCCNC(=O)C1CCN(C(=O)c2cc3sc(-c4ccccc4)cc3n2Cc2ccc(OC)cc2)CC1,4.03,> 100,3.3,> 20,44.2,31.4,124,142,18.6,2.45,40,720,22,2,Dose-dependent effect,< 0.5,>50,2,< 0.5,Dose-dependent effect,EC50 [23]: 2.26 µM; EC50 [24]: 2.18 µM; EC50 [25]: 3.24 µM; EC50 [26]: 1.65 µM; EC50 [27]: 5.07 µM; CC50 at 24 h [28]: > 100 µM; selectivity ratio [29]: > 20; EC50 [30]: 2.5 µM; Activity [31]: Active; Activity [32]: inactive; EC50 [33]: 14 to 15 µM; Activity [34]: inactive; Activity [35]: Active
